pCIP destab: compounds decreasing mouse p/CIP protein stability. F442A p/CIP-EGFP cells, EGFP fluorescence, 16 h. decrease of EGFP signal, % at 10 µM. hit rate 0.01% among 290,000;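 active means EGFP signal decrease of at least 30% at 10 µM or well 3 SD below plate mean, unless failing retest; inactive means the rest, including hits failing retest or dose response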
GASC-1 inh: blocks human GASC-1 demethylase activity. Q9H3R0. GST-JMJD2C(1-420) H3K9me3 demethylation, DELFIA europium. inhibition, % at 2.35 µM. hit rate 0.069% among 330,000. AID 2099;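 active means more than half of a compound's replicate wells show inhibition beyond 50%, single wells judged on their own value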;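 further: signal counts dimethyl H3K9 product captured on neutravidin plate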
Target sequence (Q9H3R0 1-420 limits assumed): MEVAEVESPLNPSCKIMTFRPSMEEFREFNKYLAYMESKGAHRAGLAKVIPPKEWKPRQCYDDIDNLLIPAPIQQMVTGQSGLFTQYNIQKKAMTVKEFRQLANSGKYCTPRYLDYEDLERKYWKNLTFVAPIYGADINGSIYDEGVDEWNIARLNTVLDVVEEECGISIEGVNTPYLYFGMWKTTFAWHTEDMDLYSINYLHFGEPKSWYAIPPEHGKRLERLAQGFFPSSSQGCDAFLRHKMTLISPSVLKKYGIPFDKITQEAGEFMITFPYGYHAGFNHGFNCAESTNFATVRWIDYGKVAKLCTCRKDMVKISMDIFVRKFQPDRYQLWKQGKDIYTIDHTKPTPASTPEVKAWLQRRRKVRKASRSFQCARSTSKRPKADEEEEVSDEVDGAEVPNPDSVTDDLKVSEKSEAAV
T cruzi inh: blocks replication of Trypanosoma cruzi; T. cruzi beta-gal in NIH3T3, luminescence, 90 h; AID 1885; inhibition, % (concentration not given with the values); hit rate 1.4% among 300,000;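 active means mean inhibition across valid replicates above about 55%, limit read from the data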;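 further: signal also drops with host cell toxicity which is not excluded here; higher percent means less beta-gal luminescence so fewer parasites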
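System: Mouse NIH/3T3 fibroblasts infected with β-gal-expressing T. cruzi Tulahuen C4 | Quantity: NIH/3T3 cells, 5,000 per well | Reagent: 5000 reporter trypomastigotes per well | Dosing: Compound pinned at 50 nL/well, DMSO | Schedule: 3 h host attachment, then at least 90 h co-culture | Detection: GalScreen luminescence, 60 min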
CTSL1 counter: cathepsin L1 inhibition, PFM18AAP counter-screen | recombinant F. hepatica cathepsin L1, Z-Leu-Arg-MCA fluorescence | inhibition, % at 5.96 µM | hit rate 0.49% among 300,000 | AID 1906;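 active means inhibition above the mean of all tested compounds plus 3 SD, set per screening campaign, cut at about 17% in these data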
PP5 inh: blocks human protein phosphatase 5 activity; inhibition, % at 6.7 µM; P53041; hit rate 0.18% among 320,000; purified PP5c, OMFP substrate fluorescence;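 active means inhibition above the campaign's mean inhibition across all tested compounds plus 3 SD, cut at about 9.5% in these data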
H9c2 protect: modulators protecting cardiomyocytes from myocardial damage. protection from H2O2 cell death, % at 20 µM. AID 588492. H9c2 cardiomyocytes, H2O2 injury protection, ATPLite, 2 h. hit rate 0.63% among 360,000;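 active means compounds giving at least 50% protection of heart cells from peroxide-induced death in the single-dose screen, raw or plate-pattern-corrected value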
Hits are given with their value; 0 = inactive; ? = inconclusive; - = no result given. A selection: hits, their analogues and other compounds. The true share with any hit is near 2.4%.

SMILES	pCIP destab	GASC-1 inh	T cruzi inh	CTSL1 counter	PP5 inh	H9c2 protect
NC(=S)Nc1cccc2[nH]ccc12	0	0	64.0	0	0	0
COc1cc2nc(SCc3ccc(Cl)cc3Cl)n(Cc3cccs3)c(=N)c2cc1OC	0	0	77	0	0	0
COc1ccc(CN2CCCCCC2)cc1OC	-	0	0	0	0	0
O=C(NCCc1ccccc1)c1nccc2ccccc12	-	0	0	0	0	0
COc1ccc(/C=C/C(=O)Nc2ccc3nc4n(c(=O)c3c2)CCCC4)cc1	0	0	0	0	0	0
Cc1ccc(-n2c(SCC(=O)Nc3nccs3)nc3c(c2=O)SCC3)cc1	0	0	0	0	0	0
CCCCS(=O)(=O)/C=C\C=C/S(=O)(=O)CCCC	0	0	0	64	0	0
Cc1nc(N2CCN(S(=O)(=O)c3ccccc3C#N)CC2)c2c(-c3ccccc3)csc2n1	-	0	-	-	0	0
N#C/C(=C\Nc1ccc2c(c1)OCCO2)c1nc2ccccc2[nH]1	0	0	0	0	0	81.5
Oc1ccc(N=Nc2cccc(Cl)c2)cc1C=Nc1ccc(N2CCOCC2)cc1	0	0	0	-	-	66
CCN1CCN(c2ccc(NC(=O)CCc3c(C)nc4c(-c5ccc(F)cc5)c(C)nn4c3C)cc2)CC1	0	0	64	0	0	0
Brc1ccc(-c2ccc(/C=N/Nc3nc4ccccc4[nH]3)o2)cc1	0	0	62	0	0	0
CCOC(=O)Cc1csc(N/N=C\c2ccc(N(C)C)cc2)n1	0	?	0	18.9	0	0
COc1ccc(CCn2c(=O)c3cccnc3n(Cc3ccc([N+](=O)[O-])cc3)c2=O)cc1OC	0	-	-	-	-	55.7
CC1(C)NC(=O)N(CC(=O)OCC(=O)N2CCN(S(=O)(=O)c3ccccc3)CC2)C1=O	-	-	-	-	-	0
N/C(CCS(=O)(=O)c1ccc(Cl)cc1)=N\OC(=O)c1ccccc1C(F)(F)F	0	0	0	19	0	0
Cc1nn(Cc2ccc(Cl)cc2Cl)c(C)c1NC(=O)C1C2CCC(O2)C1C(=O)O (stereo not drawn)	0	0	0	0	46.0	0
COc1ccccc1CN1C(=NC(=O)C2CCCCC2)SC2CS(=O)(=O)CC21 (stereo not drawn)	0	0	0	0	0	0
COc1ccccc1S(=O)(=O)N(C)C[C@H]1OCc2cn(nn2)CCCC(=O)N([C@@H](C)CO)C[C@@H]1C	-	-	-	-	-	0
Cc1[nH]n(-c2ccccc2)c(=O)c1/C=N/NC(=O)COc1ccccc1[N+](=O)[O-]	0	0	0	0	0	62
O=C(Nc1ccccc1)c1cccnc1NCCc1ccccc1	0	0	0	0	0	0
Cc1ccc2c(c1)-c1c(cnn1CC(=O)N(CCC#N)c1ccccc1)CO2	0	0	0	47	0	0
CCCCn1c(NCc2ccccc2NS(=O)(=O)c2ccc(C)cc2)nc2ccccc21	0	0	57.1	0	0	0
Cc1ccc(NC(=O)COc2ccccc2C(=O)Nc2ccccc2)cc1Cl	0	0	0	0	0	0
CCOc1ccc(S(=O)(=O)N2CCN(C(=O)c3ccccc3Cc3ccccc3)CC2)cc1	-	0	0	0	0	0
SMILES	pCIP destab	GASC-1 inh	T cruzi inh	CTSL1 counter	PP5 inh	H9c2 protect
COc1cc(C(O)CO)ccc1OS(=O)(=O)O (stereo not drawn)	-	-	-	0	0	0
CCC(=O)N1CCN(c2ccccc2NC(=O)c2ccc(-c3cccc([N+](=O)[O-])c3)o2)CC1	0	0	0	0	0	107
O=S(=O)(c1ccccc1)C(Br)S(=O)(=O)c1ccccc1	-	-	-	-	-	0
Cn1c(=O)c2cc(S(=O)(=O)NC(Cc3ccccc3)C(=O)NCc3ccco3)ccc2n(C)c1=O (stereo not drawn)	0	0	0	31.3	0	0
COc1ccc(C(NC(=O)c2cccnc2)c2cc(Cl)c3cccnc3c2O)cc1OC (stereo not drawn)	0	0	?	0	0	0
O=C(Oc1oc(-c2ccco2)nc1C=Nc1ccccc1)c1ccco1	0	0	0	19.8	0	0
C[C@@H]1CN([C@@H](C)CO)C(=O)c2cc(NC(=O)Nc3ccccc3)ccc2O[C@H]1CN(C)C(=O)Nc1cccc2ccccc12	-	0	-	-	-	90
CC(=O)Nc1ccc(NC(=O)CC2SC(=O)N(CC(=O)c3ccccc3)C2=O)cc1 (stereo not drawn)	0	0	0	96.1	0	0
COc1ccc(-c2oc(NC(=O)CSc3nncn3C)c(C#N)c2-c2ccc(OC)cc2)cc1	0	0	0	30.3	0	0
CN(C)CCCN(C(=O)c1ccc(C(=O)c2ccccc2)cc1)c1nc2ccc(F)cc2s1	0	0	57.2	0	0	0
Cc1cccc(N=Nc2ccc(O)c3ncccc23)c1	0	0	0	0	0	0
O=C(Nc1ccc(F)cc1)C1CCCO1 (stereo not drawn)	0	0	0	0	0	0
COc1cc(Br)cc(C=Nc2cccc(C(F)(F)F)c2)c1O	0	0	0	0	0	53
Cc1ccc(S(=O)(=O)/N=C2\C=C(NS(=O)(=O)c3ccccc3)C(=O)c3ccccc32)c(C)c1	-	-	-	-	-	0
O=C(NCc1ccc(Cl)cc1)C1CCN(C(=O)c2ccco2)CC1	0	0	0	0	0	0
O=C(NNC1=C(C(=O)C(F)(F)F)CCC1)c1ccccc1O	0	0	0	0	0	0
CCCCN(C(=O)COC(=O)c1ccc(C=O)cc1)c1c(N)n(CCC)c(=O)[nH]c1=O	-	0	-	-	0	0
Cc1ccc2c(c1)-c1c(cnn1CC(=O)N(Cc1ccco1)C1CCCCC1)CO2	0	0	0	29	0	0
COc1ccc(CN(C(=O)c2ccc(-c3ccccc3)[nH]2)C(C(=O)NC(C)(C)C)c2ccncc2)cc1 (stereo not drawn)	0	0	58.5	0	0	0
Cc1ccc(S(=O)(=O)Nc2cccc3c2O[C@H](CN(C)Cc2ccc(-c4ccccc4)cc2)[C@@H](C)CN([C@H](C)CO)C3=O)cc1	-	0	-	-	-	0
Cc1ccc(-c2nn3c(C)nnc3s2)cc1NC(=O)c1ccc(-c2cccc(Cl)c2)o1	0	0	0	-	-	65
O=C(CBr)N1CCc2ccccc2C(c2ccccc2)C1 (stereo not drawn)	0	0	0	0	0	0
CC1(C)Cc2c(sc(NC(=O)C(=O)N3CCCC3)c2C#N)CO1	0	?	0	0	0	0
COc1cc2nc(Nc3ccc(F)cc3)nc(N)c2cc1OC	0	0	0	0	0	55
O=C(NCc1ccncc1)C1CCN(S(=O)(=O)c2ccc(Cl)c(C(F)(F)F)c2)CC1	-	-	-	-	-	0
COc1ccc2[nH]c(=O)c(CN(Cc3ccco3)Cc3nnnn3Cc3ccccc3)cc2c1	0	0	0	0	0	66.0
C#CCOCCOCCOCCNc1nc(N2CCN(C(=O)CCCCCCCCCCNC(=O)[C@H](CO)n3cc(CCCSC)nn3)CC2)nc(N2CCN(C(=O)CCCCCCCCCCNC(=O)[C@H](CCCN=C(N)N)n3cc(C[C@@H](C)CC)nn3)CC2)n1	-	57	-	0	0	0
O=C(N/N=C/c1ccc(-c2cccc([N+](=O)[O-])c2)o1)c1cccs1	0	0	80.5	0	0	0
COCc1[nH][nH]c(=O)c1C=Nc1ccc(Oc2ccccc2)cc1	0	0	0	0	0	0

Screens (PubChem BioAssay)
